Experimental data as given in ChEMBL document CHEMBL2016458, “Design and optimization of quinazoline derivatives as melanin concentrating hormone receptor 1 (MCHR1) antagonists” (Bioorg Med Chem Lett, 2012).
In brackets after ≈: the same amount, converted by molar mass.

Experiments:
[1] = target: T1, Melanin-concentrating hormone receptor 1 (Homo sapiens, UniProt Q99705); experiment: biochemical; type: cell-based, CHO-K1
[2] = target: T1, Melanin-concentrating hormone receptor 1; experiment: Antagonist activity at human MCHR1 expressed in CHO-K1 cells assessed as inhibition of MCH peptide mediated response measuring [3H]inositol phosphate production by IP3-SPA-YSI assay; type: functional, cell-based
[3] = Solubility of the compound in 5% DMSO and 95% PBS after overnight incubation using plate shaker; type: physicochemical
How it was run: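 A 10 mM DMSO stock was diluted into PBS to a final 500 µM (5% DMSO). The mix was left to precipitate overnight at RT on a plate shaker, then centrifuged. Supernatant absorbance was read at 260, 280 and 620 nm. Solubility is the absorbance ratio of PBS supernatant to an acetonitrile reference (100 and 500 µM). The 620 nm reading was used to exclude visible contamination.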

[4] = Metabolic stability in mouse liver microsomes assessed as compound remaining at 10 uM after 30 mins by HPLC analysis; type: ADME, Microsome; conditions: read-out: Stability
How it was run: (§1)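 Compound at 10 µM was incubated with 1 mg/ml mouse or pooled human liver microsomes in 0.1 M phosphate buffer, pH 7.4. Reaction was started with NADPH and run 30 min at 37 °C. Result is % parent remaining.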

[5] = Metabolic stability in human liver microsomes assessed as compound remaining at 10 uM after 30 mins by HPLC analysis; type: ADME, Microsome; conditions: read-out: Stability
How it was run: as §1

hERG (KCNH2) = hERG (KCNH2) (Homo sapiens, UniProt Q12809); experiment: Inhibition of human ERG at 1 uM
hERG (KCNH2), sequence (Q12809 whole entry): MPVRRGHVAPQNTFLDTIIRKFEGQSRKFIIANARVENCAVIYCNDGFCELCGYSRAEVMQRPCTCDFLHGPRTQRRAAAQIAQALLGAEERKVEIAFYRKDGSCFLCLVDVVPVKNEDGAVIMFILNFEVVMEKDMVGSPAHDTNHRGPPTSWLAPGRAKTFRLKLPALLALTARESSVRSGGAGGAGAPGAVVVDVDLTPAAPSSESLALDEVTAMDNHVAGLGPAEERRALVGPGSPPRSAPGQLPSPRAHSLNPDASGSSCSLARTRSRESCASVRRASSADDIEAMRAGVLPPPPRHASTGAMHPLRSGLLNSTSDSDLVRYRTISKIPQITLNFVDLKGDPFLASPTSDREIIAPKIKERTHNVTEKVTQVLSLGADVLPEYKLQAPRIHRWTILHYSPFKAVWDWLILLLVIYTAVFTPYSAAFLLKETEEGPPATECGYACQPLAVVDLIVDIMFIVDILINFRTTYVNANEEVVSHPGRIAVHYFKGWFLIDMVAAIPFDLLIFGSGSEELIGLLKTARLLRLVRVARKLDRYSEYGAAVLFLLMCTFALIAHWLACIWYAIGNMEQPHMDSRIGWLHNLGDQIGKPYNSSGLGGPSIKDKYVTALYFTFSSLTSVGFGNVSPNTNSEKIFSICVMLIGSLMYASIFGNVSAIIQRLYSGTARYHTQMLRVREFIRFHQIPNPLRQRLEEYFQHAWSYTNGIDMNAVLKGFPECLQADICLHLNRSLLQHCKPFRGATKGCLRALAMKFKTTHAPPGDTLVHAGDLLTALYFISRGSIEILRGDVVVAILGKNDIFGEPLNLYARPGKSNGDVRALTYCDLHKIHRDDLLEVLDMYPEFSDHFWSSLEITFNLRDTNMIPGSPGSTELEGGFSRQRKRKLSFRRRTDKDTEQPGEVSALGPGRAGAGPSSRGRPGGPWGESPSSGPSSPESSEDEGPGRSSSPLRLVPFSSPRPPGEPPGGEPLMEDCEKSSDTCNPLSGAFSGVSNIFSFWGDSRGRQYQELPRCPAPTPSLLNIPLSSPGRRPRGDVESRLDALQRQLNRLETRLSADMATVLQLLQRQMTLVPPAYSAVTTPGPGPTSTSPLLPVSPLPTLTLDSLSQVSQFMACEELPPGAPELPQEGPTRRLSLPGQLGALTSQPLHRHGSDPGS

[6] = Half life in Swiss albino mouse plasma at 30 mg/kg, po; type: ADME, organism-based; parameters: dose 30 mg/kg, route oral
How it was run: (§2)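 Swiss Albino mice given a single oral dose of 30 mg/kg. Plasma and brain were sampled over 0–8 h. AUC(0–8), Cmax, Tmax and t1/2 were derived for each matrix.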

[7] = Cmax in Swiss albino mouse plasma at 30 mg/kg, po; type: ADME, organism-based; parameters: dose 30 mg/kg, route oral
How it was run: as §2

[8] = Half life in Swiss albino mouse brain at 30 mg/kg, po; type: ADME, organism-based; parameters: dose 30 mg/kg, route oral
How it was run: as §2

[9] = Tmax in Swiss albino mouse brain at 30 mg/kg, po; type: ADME, organism-based; parameters: dose 30 mg/kg, route oral
How it was run: as §2

Mus musculus = experiment: Antiobesity activity in diet induced obese C57BL/6J mouse assessed as decrease in body weight at 30 mg/kg, po bid for 14 days measured at day 14 relative to control; type: functional; parameters: scale not given: the % may be the effect or the level left
How it was run: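 C57BL/6J mice were fed a high-fat diet (60% calories from fat) for about 3 months, to roughly 45 g average body weight. Animals were grouped by initial weight. Dosing was oral, 30 mg/kg twice daily for 14 days, against vehicle controls (n = 12). Body weight and food intake were recorded daily.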

[10] = AUC (0 to 8 hrs) in Swiss albino mouse plasma at 30 mg/kg, po; type: ADME, organism-based; parameters: time < 8 hr, dose 30 mg/kg, route oral
How it was run: as §2

[11] = AUC (0 to 8 hrs) in Swiss albino mouse brain at 30 mg/kg, po; type: ADME, organism-based; parameters: time < 8 hr, dose 30 mg/kg, route oral
How it was run: as §2

[12] = Tmax in Swiss albino mouse plasma at 30 mg/kg, po; type: ADME, organism-based; parameters: dose 30 mg/kg, route oral
How it was run: as §2

[13] = Cmax in Swiss albino mouse brain at 30 mg/kg, po; type: ADME, organism-based; parameters: dose 30 mg/kg, route oral
How it was run: as §2

[14] = Stability in mouse blood assessed as compound remaining after 30 mins by HPLC analysis; type: ADME, tissue-based; conditions: read-out: Stability
[15] = target: Voltage-gated inwardly rectifying potassium channel KCNH2 (Homo sapiens, UniProt Q12809)
Voltage-gated inwardly rectifying potassium channel KCNH2, sequence (Q12809 whole entry): as above

[16] = target: T1, Melanin-concentrating hormone receptor 1; experiment: Antagonist activity at human MCHR1 expressed in CHO-K1 cells assessed as inhibition of MCH peptide mediated response measuring [3H]inositol phosphate production at 10 uM by IP3-SPA-YSI assay; type: functional, cell-based; parameters: scale not given: the % may be the effect or the level left
[17] = 5% DMSO and 95% PBS, read-out: solubility

T1 sequence (Q99705 whole entry): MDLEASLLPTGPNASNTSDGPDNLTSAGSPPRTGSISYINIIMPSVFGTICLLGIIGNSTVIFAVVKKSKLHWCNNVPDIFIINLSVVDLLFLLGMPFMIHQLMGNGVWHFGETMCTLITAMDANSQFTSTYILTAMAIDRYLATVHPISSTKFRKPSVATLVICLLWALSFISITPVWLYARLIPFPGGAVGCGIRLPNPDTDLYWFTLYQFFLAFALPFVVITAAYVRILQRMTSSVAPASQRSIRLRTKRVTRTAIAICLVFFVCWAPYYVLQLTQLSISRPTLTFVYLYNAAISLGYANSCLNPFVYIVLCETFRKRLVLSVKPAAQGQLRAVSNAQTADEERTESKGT

Structure (SMILES) | IC50 [1] | IC50 [2] | other results
COC1CCN(c2nc(C)c3cc(NC(=O)COc4ccc(Cl)cc4)ccc3n2)CC1 | 213 nM | 181 nM | –
Cc1nc(N2CCN(C)CC2)nc2ccc(NC(=O)COc3ccc(Cl)cc3)cc12 | 220 nM | 3800 nM | –
CCC1(O)CCN(c2nc(C)c3cc(NC(=O)COc4ccc(Cl)cc4)ccc3n2)CC1 | 208 nM | 384 nM | –
Cc1nc(N2CCN(C(=O)CC(C)C)CC2)nc2ccc(NC(=O)COc3ccc(Cl)cc3)cc12 | 141 nM | 160 nM | –
COCC(=O)N1CCN(c2nc(C)c3cc(NC(=O)COc4ccc(Cl)cc4)ccc3n2)CC1 | 215 nM | 295 nM | –
Cc1nc(N2CCC(C)(O)CC2)nc2ccc(NC(=O)COc3ccc(Cl)cc3)cc12 | 237 nM | 827 nM | –
CCN1CCN(c2nc(C)c3cc(NC(=O)COc4ccc(Cl)cc4)ccc3n2)CC1 | 690 nM | – | –
Cc1nc(N2CCN(C(=O)C3CCC3)CC2)nc2ccc(NC(=O)COc3ccc(Cl)cc3)cc12 | 325 nM | 158 nM | –
Cc1nc(N2CCN(C(=O)C3CCCC3)CC2)nc2ccc(NC(=O)COc3ccc(Cl)cc3)cc12 | 305 nM | 350 nM | –
Cc1nc(N2CCC(O)CC2)nc2ccc(NC(=O)C(C)(C)Oc3ccc(Cl)cc3)cc12 | > 10000 nM | > 10000 nM | –
Cc1nc(N2CCC(O)(c3ccc(F)cn3)CC2)nc2ccc(NC(=O)COc3ccc(OC(F)(F)F)cc3)cc12 | 213 nM | 59 nM | –
Cc1nc(N2CCC(N)CC2)nc2ccc(NC(=O)COc3ccc(Cl)cc3)cc12 | 150 nM | 610 nM | –
Cc1nc(N2CCN(C(=O)C3CC3)CC2)nc2ccc(NC(=O)COc3ccc(Cl)cc3)cc12 | 251 nM | 146 nM | –
Cc1nc(N2CCN(C(=O)C3CCCCC3)CC2)nc2ccc(NC(=O)COc3ccc(Cl)cc3)cc12 | 116 nM | 1040 nM | –
Cc1nc(N2CCN(C3CC3)CC2)nc2ccc(NC(=O)COc3ccc(Cl)cc3)cc12 | 270 nM | 350 nM | –
Cc1nc(N2CCC(O)CC2)nc2ccc(NC(=O)COc3ccc(Cl)cc3)cc12 | 150 nM | 163 nM | –
Cc1nc(N2CCN(C(=O)c3ccccc3)CC2)nc2ccc(NC(=O)COc3ccc(Cl)cc3)cc12 | 7300 nM | > 10000 nM | –

Structure (SMILES) | IC50 [1] | IC50 [2] | other results
Cc1nc(N2CCCCC2)nc2ccc(NC(=O)COc3ccc(Cl)cc3)cc12 | 180 nM | 305 nM | –
Cc1nc(N2CCN(CC(C)(C)C)CC2)nc2ccc(NC(=O)COc3ccc(Cl)cc3)cc12 | 782 nM | 246 nM | –
Cc1nc(N2CCC(O)(C(N)=O)CC2)nc2ccc(NC(=O)COc3ccc(OC(F)(F)F)cc3)cc12 | 636 nM | – | Activity [16]: 72%
Cc1nc(N2CCC(O)(c3ccc(F)cc3)CC2)nc2ccc(NC(=O)COc3ccc(OC(F)(F)F)cc3)cc12 | 150 nM | 55 nM | –
CCC1(O)CCN(c2nc(C)c3cc(NC(=O)COc4ccc(OC(F)(F)F)cc4)ccc3n2)CC1 | 116 nM | 59 nM | –
Cc1nc(N2CCC(N3CCCC3)CC2)nc2ccc(NC(=O)C(C)Oc3ccc(Cl)cc3)cc12 (stereo unspecified) | 258 nM | 401 nM | solubility [3, 17]: 272 µM (≈ 134 µg/mL); inhibition at 1 µM (hERG (KCNH2)): 76%; remaining at 0.5 h, 10 µM [4]: 34%; remaining at 0.5 h [14]: 67%
Cc1nc(N2CCC(O)(c3ccccc3)CC2)nc2ccc(NC(=O)COc3ccc(OC(F)(F)F)cc3)cc12 | 354 nM | 67 nM | –
Cc1nc(N2CCC(NC(=O)NC(C)C)CC2)nc2ccc(NC(=O)COc3ccc(Cl)cc3)cc12 | 7 nM | 4 nM | solubility ([3]; buffer): Insoluble
Cc1nc(N2CCC(N3CCCC3)CC2)nc2ccc(NC(=O)C(C)(C)Oc3ccc(Cl)cc3)cc12 | > 10000 nM | > 10000 nM | –
Cc1nc(N2CCC(C(=O)NC(C)C)CC2)nc2ccc(NC(=O)COc3ccc(Cl)cc3)cc12 | 15 nM | 25 nM | solubility [3, 17]: 132 µM (≈ 65.5 µg/mL); remaining at 0.5 h, 10 µM [4]: 11%; remaining at 0.5 h, 10 µM [5]: 70%; remaining at 0.5 h [14]: 49%
Cc1nc(N2CCC(O)(c3cccc(F)c3)CC2)nc2ccc(NC(=O)COc3ccc(OC(F)(F)F)cc3)cc12 | 635 nM | 100 nM | –
Cc1nc(N2CCN(C(=O)C(C)C)CC2)nc2ccc(NC(=O)COc3ccc(OC(F)(F)F)cc3)cc12 | 36 nM | 33 nM | –
Cc1nc(N2CCN(C(=O)C(C)C)CC2)nc2ccc(NC(=O)COc3ccc(Cl)cc3)cc12 | 225 nM | 91 nM | –
Cc1nc(N2CCN(S(C)(=O)=O)CC2)nc2ccc(NC(=O)COc3ccc(Cl)cc3)cc12 | > 10000 nM | > 10000 nM | –
Cc1nc(N2CCC(NC(=O)C(C)C)CC2)nc2ccc(NC(=O)COc3ccc(Cl)cc3)cc12 | 15 nM | 54 nM | solubility [3, 17]: 205 µM (≈ 102 µg/mL); remaining at 0.5 h, 10 µM [4]: 9%; remaining at 0.5 h, 10 µM [5]: 23%
Cc1nc(N2CCN(C3CCCC3)CC2)nc2ccc(NC(=O)COc3ccc(Cl)cc3)cc12 | 96 nM | 150 nM | –

The next lines start with results.

IC50 [1] | IC50 [2] | Structure (SMILES) | other results
23 nM | 32 nM | Cc1nc(N2CCC(C(N)=O)CC2)nc2ccc(NC(=O)COc3ccc(OC(F)(F)F)cc3)cc12 | –
49 nM | 30 nM | Cc1nc(N2CCN(C(=O)C3CC3)CC2)nc2ccc(NC(=O)COc3ccc(OC(F)(F)F)cc3)cc12 | solubility [3, 17]: 8 µM (≈ 4.24 µg/mL); remaining at 0.5 h, 10 µM [4]: 43%; remaining at 0.5 h, 10 µM [5]: 59%
79 nM | 27 nM | Cc1nc(N2CCC(O)(C3CCC3)CC2)nc2ccc(NC(=O)COc3ccc(OC(F)(F)F)cc3)cc12 | inhibition at 1 µM (hERG (KCNH2)): 31%
6 nM | 16 nM | Cc1nc(N2CCC(N3CCOCC3)CC2)nc2ccc(NC(=O)COc3ccc(OC(F)(F)F)cc3)cc12 | solubility [3, 17]: 12 µM (≈ 6.55 µg/mL); half-life [6]: 3 h; Cmax [7]: 430 nM; half-life [8]: 1.7 h; Tmax [9]: 1 h; Activity (Mus musculus): 12%; AUC(0-t) at 8 h [10]: 1.02 µM·h; AUC(0-t) at 8 h [11]: 6.21 µM·h; Tmax [12]: 1 h; Cmax [13]: 2660 nM; remaining at 0.5 h [14]: 29%
101 nM | 33 nM | Cc1nc(N2CCC(O)(C3CC3)CC2)nc2ccc(NC(=O)COc3ccc(OC(F)(F)F)cc3)cc12 | –
47 nM | 18 nM | Cc1nc(N2CCC(C(=O)N(C)C)CC2)nc2ccc(NC(=O)COc3ccc(OC(F)(F)F)cc3)cc12 | –
19 nM | 4 nM | Cc1nc(N2CCC(N3CCCC3=O)CC2)nc2ccc(NC(=O)COc3ccc(OC(F)(F)F)cc3)cc12 | IC50 [15]: 3700 nM
22 nM | 80 nM | Cc1nc(N2CCC(N)CC2)nc2ccc(NC(=O)COc3ccc(OC(F)(F)F)cc3)cc12 | –
20 nM | 81 nM | Cc1nc(N2CCC(N3CCCC3)CC2)nc2ccc(NC(=O)COc3ccc(Cl)cc3)cc12 | IC50 [15]: 450 nM
45 nM | 115 nM | Cc1nc(N2CCN(C3CCOCC3)CC2)nc2ccc(NC(=O)COc3ccc(Cl)cc3)cc12 | solubility [3, 17]: 15 µM (≈ 7.44 µg/mL); remaining at 0.5 h, 10 µM [4]: 1%; remaining at 0.5 h, 10 µM [5]: 39%
84 nM | 45 nM | Cc1nc(N2CCN(C(=O)C3CCC3)CC2)nc2ccc(NC(=O)COc3ccc(OC(F)(F)F)cc3)cc12 | solubility [3, 17]: 4 µM (≈ 2.17 µg/mL); remaining at 0.5 h, 10 µM [4]: 69%; remaining at 0.5 h, 10 µM [5]: 52%; remaining at 0.5 h [14]: 45%
10 nM | 14 nM | Cc1nc(N2CCC(C(=O)C3CC3)CC2)nc2ccc(NC(=O)COc3ccc(OC(F)(F)F)cc3)cc12 | inhibition at 1 µM (hERG (KCNH2)): 32%
31 nM | 120 nM | Cc1nc(N2CCC(N3CCCC3)CC2)nc2ccc(NC(=O)COc3ccc(OC(F)(F)F)cc3)cc12 | –
327 nM | 156 nM | Cc1nc(N2CCC(O)(C3CCCCC3)CC2)nc2ccc(NC(=O)COc3ccc(OC(F)(F)F)cc3)cc12 | –
7 nM | 31 nM | Cc1nc(N2CCN(C3CCOCC3)CC2)nc2ccc(NC(=O)COc3ccc(OC(F)(F)F)cc3)cc12 | –
17 nM | 9 nM | Cc1nc(N2CCC(C(=O)NC(C)C)CC2)nc2ccc(NC(=O)COc3ccc(OC(F)(F)F)cc3)cc12 | –
9 nM | 3 nM | Cc1nc(N2CCC(C(=O)NC3CC3)CC2)nc2ccc(NC(=O)COc3ccc(OC(F)(F)F)cc3)cc12 | –
